Experimental data published in ChEMBL document CHEMBL1124459, “Activity of aromatic substituted phenylpiperazines lacking affinity for dopamine binding sites in a preclinical test of antipsychotic efficacy” (J Med Chem, 1989).

Columns and labels:
[1] = target: T1, Adrenergic receptor alpha-1 (Rattus norvegicus, UniProt P15823+P23944+P43140); assay: Binding affinity against rat Alpha-1 adrenergic receptor.; assay type: protein assay
T1 sequence (P15823 whole entry): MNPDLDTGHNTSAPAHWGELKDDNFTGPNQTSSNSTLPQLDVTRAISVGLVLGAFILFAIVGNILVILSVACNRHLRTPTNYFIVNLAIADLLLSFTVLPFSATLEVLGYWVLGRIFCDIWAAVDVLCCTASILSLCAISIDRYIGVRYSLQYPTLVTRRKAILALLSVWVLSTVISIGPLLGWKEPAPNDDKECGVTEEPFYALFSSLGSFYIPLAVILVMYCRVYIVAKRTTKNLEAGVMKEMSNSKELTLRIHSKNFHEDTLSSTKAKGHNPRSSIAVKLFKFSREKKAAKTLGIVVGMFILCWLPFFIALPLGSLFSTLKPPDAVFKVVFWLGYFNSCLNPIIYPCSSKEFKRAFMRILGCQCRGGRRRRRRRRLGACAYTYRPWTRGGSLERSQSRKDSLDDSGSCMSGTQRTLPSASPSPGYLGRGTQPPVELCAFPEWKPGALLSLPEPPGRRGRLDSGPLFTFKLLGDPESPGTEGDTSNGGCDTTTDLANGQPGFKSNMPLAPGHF
T1 sequence (P23944 whole entry): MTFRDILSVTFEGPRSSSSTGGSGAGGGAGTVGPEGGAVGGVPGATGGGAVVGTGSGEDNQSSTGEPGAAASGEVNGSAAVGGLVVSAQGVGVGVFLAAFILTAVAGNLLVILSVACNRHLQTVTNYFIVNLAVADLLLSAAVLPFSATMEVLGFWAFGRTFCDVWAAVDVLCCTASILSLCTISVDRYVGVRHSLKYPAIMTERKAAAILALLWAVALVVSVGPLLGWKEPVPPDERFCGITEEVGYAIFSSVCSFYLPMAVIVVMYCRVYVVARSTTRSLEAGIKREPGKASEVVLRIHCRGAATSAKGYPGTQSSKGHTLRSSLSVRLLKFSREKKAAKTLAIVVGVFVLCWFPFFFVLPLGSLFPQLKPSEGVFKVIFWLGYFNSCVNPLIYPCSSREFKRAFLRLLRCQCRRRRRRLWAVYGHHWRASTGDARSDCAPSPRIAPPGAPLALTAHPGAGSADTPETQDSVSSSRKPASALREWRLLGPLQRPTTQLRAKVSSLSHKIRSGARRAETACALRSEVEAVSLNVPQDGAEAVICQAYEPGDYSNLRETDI
T1 sequence (P43140 whole entry): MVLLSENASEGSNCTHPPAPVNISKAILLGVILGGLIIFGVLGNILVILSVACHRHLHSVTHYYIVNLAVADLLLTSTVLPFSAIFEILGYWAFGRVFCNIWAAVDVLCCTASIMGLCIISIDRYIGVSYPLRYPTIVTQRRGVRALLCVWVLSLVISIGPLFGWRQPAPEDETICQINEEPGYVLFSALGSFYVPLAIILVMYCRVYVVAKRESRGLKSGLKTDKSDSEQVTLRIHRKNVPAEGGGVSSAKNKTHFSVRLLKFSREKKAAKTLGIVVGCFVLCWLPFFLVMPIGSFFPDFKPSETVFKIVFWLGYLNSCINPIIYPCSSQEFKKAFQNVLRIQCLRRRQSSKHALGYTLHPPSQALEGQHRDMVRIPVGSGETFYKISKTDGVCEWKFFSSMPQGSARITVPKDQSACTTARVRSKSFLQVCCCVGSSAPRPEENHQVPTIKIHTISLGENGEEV

Rattus norvegicus [2] = assay: Effective dose in blocking conditioned avoidance responding (CAR) in the rat when administered intraperitoneally; assay type: functional; conditions: ip
Procedure, shortened: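 Rats trained on a discrete-trial single-lever conditioned avoidance task, dosed ip and tested at the time of peak effect. Each dose was given to 6–12 rats. CAR reduction and loss of escape responding were recorded.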

[3] = target: T2, 5-hydroxytryptamine receptor 1B (Rattus norvegicus, UniProt P28564); assay: Binding affinity determined in radioreceptor binding assay by using [3H]5-HT radioligand against 5-hydroxytryptamine 1B receptor
T2 sequence (P28564 whole entry): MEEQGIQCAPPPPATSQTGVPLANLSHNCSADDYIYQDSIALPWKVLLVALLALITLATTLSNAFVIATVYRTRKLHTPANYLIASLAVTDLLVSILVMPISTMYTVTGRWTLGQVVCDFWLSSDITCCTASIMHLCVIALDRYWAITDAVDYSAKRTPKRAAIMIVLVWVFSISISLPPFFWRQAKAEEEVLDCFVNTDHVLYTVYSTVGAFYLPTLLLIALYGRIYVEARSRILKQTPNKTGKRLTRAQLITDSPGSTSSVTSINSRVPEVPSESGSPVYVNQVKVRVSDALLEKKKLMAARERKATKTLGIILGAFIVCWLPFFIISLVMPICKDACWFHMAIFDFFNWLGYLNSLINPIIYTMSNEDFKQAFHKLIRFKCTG
Procedure, shortened: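 Rat cortical tissue labelled with [3H]serotonin. The incubation medium included 8-OH-DPAT at 100 nM final. Run in duplicate, with one to five concentration–response curves per compound.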

[4] = target: Serotonin 2 (5-HT2) receptor (Rattus norvegicus, UniProt P30994+P08909+P14842); assay: Binding affinity in radioreceptor binding assay by using [3H]5-HT radioligand against 5-hydroxytryptamine 2 receptor; assay type: protein assay
D(1A) dopamine receptor [5] = target: T3, D(1A) dopamine receptor (Rattus norvegicus, UniProt P18901); assay: Binding affinity at rat Dopamine receptor D1 by [3H]SCH-23390 displacement.
T3 sequence (P18901 whole entry): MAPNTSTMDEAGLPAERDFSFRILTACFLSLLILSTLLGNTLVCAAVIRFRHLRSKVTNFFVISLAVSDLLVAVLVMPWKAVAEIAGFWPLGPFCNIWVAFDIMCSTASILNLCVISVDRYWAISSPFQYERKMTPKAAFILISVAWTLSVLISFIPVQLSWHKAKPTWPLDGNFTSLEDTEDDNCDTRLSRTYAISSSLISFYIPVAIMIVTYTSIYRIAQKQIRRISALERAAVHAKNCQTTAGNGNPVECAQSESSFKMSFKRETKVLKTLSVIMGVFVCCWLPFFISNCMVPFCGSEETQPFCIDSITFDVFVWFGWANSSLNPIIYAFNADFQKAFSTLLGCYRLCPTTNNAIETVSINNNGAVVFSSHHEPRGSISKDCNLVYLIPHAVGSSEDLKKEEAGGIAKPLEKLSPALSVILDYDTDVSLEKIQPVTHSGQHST
Procedure, shortened: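 Rat striatal tissue suspended in 20 mM NaHepes without sucrose, at 250 volumes of the tissue weight. Labelled with [3H]SCH-23390 added as a 3 nM solution. Nonspecific binding set with unlabelled SCH-23390 added as a 30 μM solution. Incubated 20 min. Run in duplicate, with one to five concentration–response curves per compound.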

[6] = target: T4, 5-hydroxytryptamine receptor 1A (Rattus norvegicus, UniProt P19327)
T4 sequence (P19327 whole entry): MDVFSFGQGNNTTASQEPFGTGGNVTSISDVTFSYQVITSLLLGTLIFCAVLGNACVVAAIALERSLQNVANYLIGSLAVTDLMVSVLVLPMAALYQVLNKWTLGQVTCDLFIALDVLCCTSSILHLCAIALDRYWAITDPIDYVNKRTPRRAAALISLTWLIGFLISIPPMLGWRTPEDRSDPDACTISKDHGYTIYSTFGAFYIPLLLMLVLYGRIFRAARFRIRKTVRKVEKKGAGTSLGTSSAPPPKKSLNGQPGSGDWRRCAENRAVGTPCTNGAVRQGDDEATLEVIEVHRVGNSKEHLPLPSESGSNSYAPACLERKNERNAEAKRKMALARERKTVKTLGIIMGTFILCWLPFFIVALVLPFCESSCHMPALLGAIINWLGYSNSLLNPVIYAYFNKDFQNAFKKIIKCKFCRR

[7] = target: Serotonin 1 (5-HT1) receptor (Rattus norvegicus, UniProt P28564+P30940+P19327+P28565); assay: Binding affinity in radioreceptor binding assay by using [3H]5-HT radioligand against 5-hydroxytryptamine 1 receptor; assay type: protein assay
D(2) dopamine receptor [8] = target: T5, D(2) dopamine receptor (Rattus norvegicus, UniProt P61169); assay: Binding affinity against rat Dopamine receptor D2.
T5 sequence (P61169 whole entry): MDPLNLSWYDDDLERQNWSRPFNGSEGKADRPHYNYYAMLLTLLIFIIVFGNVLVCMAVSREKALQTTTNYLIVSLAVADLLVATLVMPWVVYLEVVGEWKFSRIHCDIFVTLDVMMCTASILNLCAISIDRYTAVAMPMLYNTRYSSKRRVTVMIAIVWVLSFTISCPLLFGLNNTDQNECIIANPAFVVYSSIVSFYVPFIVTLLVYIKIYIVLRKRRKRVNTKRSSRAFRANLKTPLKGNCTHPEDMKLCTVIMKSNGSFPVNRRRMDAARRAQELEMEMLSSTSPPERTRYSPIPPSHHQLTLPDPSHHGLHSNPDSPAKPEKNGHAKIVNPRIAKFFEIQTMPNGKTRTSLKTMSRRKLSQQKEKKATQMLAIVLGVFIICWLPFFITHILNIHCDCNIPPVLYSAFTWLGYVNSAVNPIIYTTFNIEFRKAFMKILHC

[9] = target: T4, 5-hydroxytryptamine receptor 1A; assay: Binding affinity in radioreceptor binding assay by using [3H]5-HT radioligand against 5-hydroxytryptamine 1A receptor
D(1A) dopamine receptor [10] = target: T3, D(1A) dopamine receptor; assay: Binding affinity in radioreceptor binding assay by using [3H]5-HT radioligand against Dopamine receptor D1
[11] = target: T2, 5-hydroxytryptamine receptor 1B; assay: Binding affinity in radioreceptor binding assay by using [3H]5-HT radioligand against 5-hydroxytryptamine 1B receptor
Procedure, shortened: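 Rat cortical membranes; [3H]serotonin as ligand, as in the 5-HT-1 assay, with 8-OH-DPAT added at 100 nM final to the incubation medium; assays run in duplicate; one to five concentration-response curves per compound.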

Rattus norvegicus [12] = organism: Rattus norvegicus; assay: The percent loss of escape responding was determined for the estimated effective dose 50 values for CAR block; assay type: functional
D(2) dopamine receptor [13] = target: T5, D(2) dopamine receptor; assay: Binding affinity in radioreceptor binding assay by using [3H]5-HT radioligand against Dopamine receptor D2

Oc1ccccc1N1CCNCC1
Ki [1]: 516 nM | ED50 (Rattus norvegicus [2]): 26.2 mg/kg | Ki [3]: 74.2 nM | Ki [4]: > 1000 nM | Ki (D(1A) dopamine receptor [5]): > 1000 nM | Ki [6]: 35.3 nM | Ki [7]: 117 nM | Ki (D(2) dopamine receptor [8]): > 1000 nM

FC(F)(F)c1cccc(N2CCNCC2)c1
Ki [1]: 337 nM | Ki [9]: 80.6 nM | Ki (D(1A) dopamine receptor [10]): > 1000 nM | ED50 (Rattus norvegicus [2]): 2.6 mg/kg | Ki [11]: 2.25 nM | Loss (Rattus norvegicus [12]): 0.6% | Ki [4]: 31.1 nM | Ki (D(2) dopamine receptor [13]): 530 nM
